Experimental data as given in ChEMBL document CHEMBL1153622, “Antiviral evaluation of N-amino-1,2,3-triazoles against Cantagalo virus replication in cell culture” (Eur J Med Chem, 2009).
Activity calls are given as the source filed them. The rule behind the calls is not given here.

Experiments:
[1] = system: Cantagalo virus; test: Antiviral activity against Cantagalo virus in african green monkey BSC40 cells assessed inhibition of viral plaque number at 50 uM after 48 hrs post infection; format: functional; settings: BSC-40, 48 h
[2] = system: Vaccinia virus; test: Antiviral activity against Vaccinia virus; format: functional, organism-based; settings: Orthopoxvirus vaccinia
[3] = system: Cantagalo virus; test: Antiviral activity against Cantagalo virus in african green monkey BSC40 cells assessed inhibition of viral yield at 50 uM after 24 hrs post infection by plaque assay; format: functional; settings: BSC-40, 24 h
[4] = Cytotoxicity against african green monkey BSC40 cells assessed as cell viability at 50 uM for 24 hrs by neutral red assay; format: cell-based, BSC-40; settings: chlorocebus aethiops, read-out: Activity
In short: (§1)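 Confluent BSC-40 cells exposed to compound for 24 h at 37 °C, 0.5% DMSO control. Neutral red (50 µg/mL) added for 3 h at 37 °C, then 50% methanol with 1% acetic acid for 20 min at room temperature. OD 490 nm read; uptake proportional to viable cells.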

[5] = Cytotoxicity against african green monkey BSC40 cells assessed as non-viable cells at 50 uM for 24 hrs by neutral red assay; format: cell-based; settings: chlorocebus aethiops, bsc-40, 24 h; in short: as §1
[6] = Cytotoxicity against african green monkey BSC40 cells assessed as non-viable cells at 100 uM for 24 hrs by neutral red assay; format: cell-based; settings: chlorocebus aethiops, bsc-40, 24 h; in short: as §1
[7] = system: Cantagalo virus; test: Antiviral activity against Cantagalo virus replication in BSC-40 cells assessed as inhibition of viral protein accumulation at 50 uM after 24 hrs post infection by Western blot; format: functional, organism-based
[8] = system: Cantagalo virus; test: Antiviral activity against Cantagalo virus replication in african green monkey BSC40 cells assessed as inhibition of viral protein accumulation after 24 hrs post infection by Western blot; format: functional, organism-based; settings: BSC-40
[9] = system: Cantagalo virus; test: Antiviral activity against Cantagalo virus in african green monkey BSC40 cells assessed as inhibition of viral protein accumulation at 100 uM after 24 hrs post infection by Western blot; format: functional, BSC-40; parameters: scale not given: the % may be the effect or the level left
[10] = system: Cantagalo virus; test: Antiviral activity against Cantagalo virus in african green monkey BSC40 cells assessed inhibition of viral yield at 100 uM after 24 hrs post infection by plaque assay; format: functional, BSC-40; parameters: scale not given: the % may be the effect or the level left
[11] = system: Cowpox virus; test: Antiviral activity against Cowpox virus; format: functional, organism-based
[12] = system: Cantagalo virus; test: Antiviral activity against Cantagalo virus in african green monkey BSC40 cells assessed inhibition of viral plaque formation at 100 uM after 48 hrs post infection; format: functional; settings: BSC-40, 48 h
[13] = Cytotoxicity against african green monkey BSC40 cells assessed as reduction in cell viability at 100 uM for 24 hrs by neutral red assay; format: cell-based; settings: chlorocebus aethiops, bsc-40, 24 h; in short: as §1
[14] = Cytotoxicity against african green monkey BSC40 cells assessed as change in cell morphology at 100 uM for 24 hrs by neutral red assay; format: cell-based; settings: chlorocebus aethiops, bsc-40, 24 h

Compound: Cc1c(C(=O)NN)nnn1Nc1ccc(Br)cc1
- inhibition at 50 µM [1]: 8.4%

Compound: CCOC(=O)c1nnn(Nc2ccc(Cl)cc2)c1C
- inhibition at 50 µM [1]: 11%

Compound: Nc1ccn(C[C@@H](CO)OCP(=O)(O)O)c(=O)n1 [CIDOFOVIR]
- EC50 [2]: 10 µM

Compound: Cc1c(C(=O)NN)nnn1Nc1cc(Cl)ccc1Cl
- inhibition at 50 µM [1]: 9.71%

Compound: CCOC(=O)c1nnn(Nc2cc(Cl)ccc2Cl)c1C
- inhibition at 50 µM [1]: 47.2%
- inhibition at 50 µM [3]: 67.5%
- viability at 24 h, 50 µM [4]: 60%

Compound: Cc1c(C(=O)NN)nnn1Nc1ccc(F)cc1
- inhibition at 50 µM [1]: 48.3%
- inhibition at 50 µM [3]: 55.7%
- Activity [5]: 10%
- Activity [6]: 30%
- Activity [7]: Active
- Activity [8]: Dose-dependent effect
- Activity [9]: 71.2%
- Activity [10]: 80%

Compound: O=C(NN1C(=O)[C@@H]2[C@@H]3C=C[C@@H]([C@H]4C[C@@H]34)[C@@H]2C1=O)c1ccc(C(F)(F)F)cc1 [TECOVIRIMAT]
- EC50 [2]: < 0.5 µM
- EC50 [11]: < 500 nM

Compound: CCOC(=O)c1nnn(Nc2ccccc2)c1C
- inhibition at 50 µM [1]: 15.2%

Compound: CCOC(=O)c1nnn(Nc2ccc(F)cc2)c1C
- inhibition at 50 µM [1]: 9.42%

Compound: CCOC(=O)c1nnn(Nc2ccc(Br)cc2)c1C
- inhibition at 50 µM [1]: 34.4%
- inhibition at 100 µM [12]: 84.6%
- Activity [13]: 52.6%
- Activity [14]: Toxic

Compound: Cc1c(C(=O)NN)nnn1Nc1ccccc1
- inhibition at 50 µM [1]: 6.1%

Compound: Cc1c(C(=O)NN)nnn1Nc1ccc(Cl)cc1
- inhibition at 50 µM [1]: 3.79%
